In ChEMBL document CHEMBL4024783, “Alkylated Piperazines and Piperazine-Azole Hybrids as Antifungal Agents” (J Med Chem, 2018):
Values after ≈ are worked out from the molar mass of the structure shown. Active and inactive are the calls of the source. The rule behind the calls is not given here.

Legend:
Aspergillus nidulans [1] = experiment: Antifungal activity against Aspergillus nidulans ATCC 38163 after 48 hrs in the presence of 10% FBS by broth dilution method; assay type: functional; details: ATCC 38163, 48 h
Nakaseomyces glabratus [2] = experiment: Fungicidal activity against Candida glabrata ATCC 2001 at 4 times MIC incubated for 24 hrs by time kill assay; assay type: functional; details: CBS 138
How it was run: (§1)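 Overnight YPD cultures were diluted in RPMI 1640 to OD600 0.12–0.13; initial inoculum 1–4 × 10^5 CFU/mL. […] Shaken at 200 rpm, 35 °C, for 24 h, sampling at 0, 3, 6, 9, 12 and 24 h. Serial dilutions were plated on PDA and CFU counted; detection limit 100 CFU/mL; duplicate.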

Aspergillus flavus = experiment: Antifungal activity against Aspergillus flavus ATCC MYA-3631 after 48 hrs by broth dilution method; assay type: functional; details: ATCC MYA-3631, 48 h
Candida albicans [3] = experiment: Antifungal activity against itraconazole and fluconazole resistant Candida albicans ATCC MYA-1237 after 48 hrs by broth dilution method; assay type: functional; details: Candida albicans, ATCC MYA-1237, 48 h
How it was run: (§2)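 CLSI M27-A3 broth microdilution with minor modifications. Overnight YPD culture grown at 35 °C, 200 rpm, adjusted to OD600 0.12, diluted in RPMI 1640 buffered to pH 7.0 with 0.165 M MOPS to a final 1–2 × 10^3 CFU/mL. Test compounds at 0.015–31.3 µg/mL, 48 h at 35 °C, DMSO <1.25%. […] Triplicate.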

[4] = Cytotoxicity against HEK293 cells assessed as cell survival at 7.8 ug/mL after 24 hrs by resazurin-based fluorescence assay; details: human, read-out: Survival
How it was run: (§3)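 Cells were grown in DMEM with 10% FBS and 1% Pen/Strep at 37 °C, 5% CO2. HEK-293 was seeded at 10000 cells/well; A549 and BEAS-2B at 3000 cells/well. After 16 h, cells were exposed for 24 h to final 0.13–31 µg/mL in 0.1–0.4% DMSO, then given resazurin for 6–10 h. Read at ex 560/em 590. […] Run in duplicate.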

[5] = Solubility of the compound in DMSO; assay type: physicochemical
Candida albicans [6] = experiment: Antibiofilm activity against voriconazole resistant Candida albicans ATCC 64124 sessile cells incubated for 24 hrs by XTT reduction assay; assay type: functional; details: ATCC 64124, 24 h
How it was run: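 Strain B grown overnight in YPD broth at 35 °C, diluted to OD600 0.1 (~10^6 CFU/mL), then grown statically for 24 h at 37 °C to form biofilm. Washed with PBS, then drug in RPMI 1640 at 0.12–62.5 µg/mL for 24 h at 37 °C. Read-out: XTT 0.5 mg/mL with menadione 1 µM, 2 h, A490. SMIC50/SMIC80 are 50%/80% decreases versus drug-free biofilm. Duplicate.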

Candida albicans [7] = experiment: Antifungal activity against itraconazole and fluconazole resistant Candida albicans ATCC MYA-1003 after 48 hrs by broth dilution method; assay type: functional; details: Candida albicans, ATCC MYA-1003, 48 h; how it was run: as §2
Pichia kudriavzevii = experiment: Antifungal activity against Candida krusei ATCC 6258 after 48 hrs by broth dilution method; assay type: functional; details: Pichia kudriavzevii, ATCC 6258, 48 h
How it was run: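 Yeasts tested per CLSI M27-A3 with minor changes. An overnight YPD culture (35 °C, 200 rpm) was adjusted to OD600 0.12 and diluted in MOPS-buffered RPMI 1640 (pH 7.0) to a final 1–2 × 10^3 CFU/mL. Compounds 0.015–31.3 µg/mL, DMSO <1.25%.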

[8] = Aqueous solubility of the compound; assay type: physicochemical; details: buffer
Candida albicans [9] = experiment: Antifungal activity against Candida albicans ATCC 64124 after 48 hrs by broth dilution method; assay type: functional; details: Candida albicans, ATCC 64124, 48 h; how it was run: as §2
Candida albicans [10] = experiment: Antifungal activity against itraconazole and fluconazole resistant Candida albicans ATCC 90819 after 48 hrs by broth dilution method; assay type: functional; details: Candida albicans, ATCC 90819, 48 h; how it was run: as §2
Candida parapsilosis [11] = experiment: Antifungal activity against Candida parapsilosis ATCC 22019 after 48 hrs in the presence of 10% FBS by broth dilution method; assay type: functional; details: Lodderomyces parapsilosis, ATCC 22019, 48 h
Candida albicans [12] = experiment: Antifungal activity against itraconazole and fluconazole susceptible Candida albicans ATCC MYA-2310 after 48 hrs by broth dilution method; assay type: functional; details: Candida albicans, ATCC MYA-2310, 48 h
Candida albicans [13] = experiment: Antifungal activity against Candida albicans ATCC 10231 after 48 hrs in the presence of 10% FBS by broth dilution method; assay type: functional; details: ATCC 10231, 48 h
Nakaseomyces glabratus [14] = experiment: Antifungal activity against Candida glabrata ATCC 2001 after 48 hrs by broth dilution method; assay type: functional, CBS 138; details: Nakaseomyces glabratus, CBS 138, 48 h
Aspergillus nidulans [15] = experiment: Antifungal activity against Aspergillus nidulans ATCC 38163 after 48 hrs by broth dilution method; assay type: functional; details: Aspergillus nidulans, ATCC 38163, 48 h
How it was run: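 A. nidulans run per CLSI M38-A2. PDA spores were filtered through glass wool and counted by hemocytometer. Test range 0.03–31.3 µg/mL in MOPS-buffered RPMI 1640 (pH 7.0), final 5 × 10^5 CFU/mL.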

Candida albicans [16] = experiment: Antifungal activity against itraconazole and fluconazole susceptible Candida albicans ATCC MYA-2876 after 48 hrs by broth dilution method; assay type: functional; details: Candida albicans, ATCC MYA-2876, 48 h
Aspergillus terreus = experiment: Antifungal activity against Aspergillus terreus ATCC MYA-3633 after 48 hrs by broth dilution method; assay type: functional; details: Aspergillus terreus, ATCC MYA-3633, 48 h
How it was run: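 Molds tested per CLSI M38-A2. Spores were harvested from sporulating PDA cultures by filtering through glass wool and counted on a hemocytometer. Serial dilutions (0.03–31.3 µg/mL) were made in RPMI 1640 buffered to pH 7.0 with 0.165 M MOPS, final inoculum 5 × 10^5 CFU/mL.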

Candida albicans [17] = experiment: Antifungal activity against Candida albicans ATCC 10231 after 48 hrs by broth dilution method; assay type: functional; details: ATCC 10231, 48 h
[18] = Cytotoxicity against human A549 cells assessed as cell survival at 7.8 ug/mL after 24 hrs by resazurin-based fluorescence assay; details: read-out: Survival; how it was run: as §3
Candida parapsilosis [19] = experiment: Fungistatic activity against Candida parapsilosis ATCC 22019 up to 8 times MIC incubated for 24 hrs by time kill assay; assay type: functional; how it was run: as §1
Candida parapsilosis [20] = experiment: Antifungal activity against Candida parapsilosis ATCC 22019 after 48 hrs by broth dilution method; assay type: functional; details: Lodderomyces parapsilosis, ATCC 22019, 48 h
Candida albicans [21] = experiment: Ratio of MIC80 for voriconazole resistant Candida albicans ATCC 64124 sessile cells to MIC for voriconazole resistant Candida albicans ATCC 64124; assay type: functional
[22] = Cytotoxicity against human BEAS2B cells assessed as cell survival at 7.8 ug/mL after 24 hrs by resazurin-based fluorescence assay; details: BEAS-2B cells, read-out: Survival; how it was run: as §3
A549 [23] = experiment: Cytotoxicity against human A549 cells up to 15.5 ug/mL after 24 hrs by resazurin-based fluorescence assay; assay type: cell-based; details: a549, 24 h
How it was run: (§4)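 Cells grown in DMEM with 10% FBS at 37 °C, 5% CO2, and seeded at 10000 (HEK-293) or 3000 (BEAS-2B, A549) per well. After 16 h, exposed 24 h to 0.13–31 µg/mL final in medium with 0.1–0.4% DMSO. Resazurin added for 6–10 h; fluorescence read at 560/590 nm and survival normalized to DMSO control after background subtraction. Triton X-100 12.5% v/v positive control; duplicate.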

BEAS-2B = experiment: Cytotoxicity against human BEAS2B cells at 7.8 ug/mL after 24 hrs by resazurin-based fluorescence assay; assay type: cell-based; how it was run: as §4
HEK293 = experiment: Cytotoxicity against HEK293 cells at 7.8 ug/mL after 24 hrs by resazurin-based fluorescence assay; assay type: cell-based; details: human, hek293, 24 h; how it was run: as §4
Candida albicans [24] = experiment: Inhibition of 14alpha-demethylase in Candida albicans ATCC 10231 assessed as eburicol levels at […] by GC-MS analysis; parameters: scale not given: the % may be the effect or the level left
A549 [25] = experiment: Cytotoxicity against human A549 cells up to 7.8 ug/mL after 24 hrs by resazurin based fluorescence assay; assay type: cell-based; details: a549, 24 h; how it was run: as §4
Candida albicans [26] = experiment: Inhibition of 14alpha-demethylase in Candida albicans ATCC 10231 assessed as total sterol levels at […] by GC-MS analysis; parameters: scale not given: the % may be the effect or the level left
Candida albicans [27] = experiment: Inhibition of 14alpha-demethylase in Candida albicans ATCC 10231 assessed as ergosterol levels at […] by GC-MS analysis; parameters: scale not given: the % may be the effect or the level left
Candida albicans [28] = experiment: Fungicidal activity against Candida albicans ATCC 10231 at 4 times MIC incubated for 24 hrs by time kill assay; assay type: functional; how it was run: as §1
Candida albicans [29] = experiment: Inhibition of 14alpha-demethylase in Candida albicans ATCC 10231 assessed as lanosterol levels at […] by GC-MS analysis; parameters: scale not given: the % may be the effect or the level left
Candida albicans [30] = experiment: Antifungal activity against Candida albicans ATCC 10231 at 3.9 ug/mL incubated for 1 hr by propidium iodide staining-based fluorescence microscopic method; assay type: functional
How it was run: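 C. albicans ATCC 10231 from an overnight YPD culture (35 °C, 200 rpm) was transferred into RPMI 1640 and exposed to drug. Membrane integrity was assessed by uptake of propidium iodide under fluorescence microscopy.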

Candida albicans [31] = experiment: Inhibition of 14alpha-demethylase in Candida albicans ATCC 10231 assessed as 14alpha-methyl ergosta-8,24(28)-dien-3beta,6alpha-diol levels at […] by GC-MS analysis; parameters: scale not given: the % may be the effect or the level left

Row | Structure (SMILES) | MIC (Aspergillus nidulans [1]) | MIC (Aspergillus flavus) | MIC (Candida albicans [3]) | solubility [5] | MIC50 (Candida albicans [6]) | MIC80 (Candida albicans [6]) | MIC (Candida albicans [7]) | MIC (Pichia kudriavzevii) | solubility [8] | MIC (Candida albicans [9]) | MIC (Candida albicans [10]) | MIC (Candida parapsilosis [11]) | MIC (Candida albicans [12]) | MIC (Candida albicans [13]) | MIC (Nakaseomyces glabratus [14]) | MIC (Aspergillus nidulans [15]) | MIC (Candida albicans [16]) | MIC (Aspergillus terreus) | MIC (Candida albicans [17]) | MIC (Candida parapsilosis [20]) | also measured
1 | CCCCCCCCCCCCN1CCN(CC(O)(Cn2cncn2)c2ccc(F)cc2F)CC1 (configuration not stated) | 3.9 µg/mL | 3.9 µM (≈ 1.92 µg/mL) | 15.9 µM (≈ 7.82 µg/mL) | Soluble | 7.8 µg/mL (≈ 15.9 µM) | 15.6 µg/mL (≈ 31.7 µM) | 31.7 µM (≈ 15.6 µg/mL) | 0.98 µM (≈ 0.482 µg/mL) | Soluble | 15.9 µM (≈ 7.82 µg/mL) | 7.9 µM (≈ 3.88 µg/mL) | 0.06 µg/mL | 15.9 µM (≈ 7.82 µg/mL) | 1.95 µg/mL | 2 µM (≈ 0.983 µg/mL) | 7.9 µM (≈ 3.88 µg/mL) | 7.9 µM (≈ 3.88 µg/mL) | 7.9 µM (≈ 3.88 µg/mL) | 3.9 µM (≈ 1.92 µg/mL) | 0.03 µM (≈ 0.0148 µg/mL) | Activity (Nakaseomyces glabratus [2]): Active; viability at 24 h, 7.8 ug/mL [4]: < 40%; viability at 24 h, 7.8 ug/mL [18]: < 40%; Activity (Candida parapsilosis [19]): Active; Ratio (Candida albicans [21]): 1 - 2; viability at 24 h, 7.8 ug/mL [22]: < 40%
2 | CCCCCCCCN1CCN(CC(O)(Cn2cncn2)c2ccc(F)cc2F)CC1 (configuration not stated) |  | 4.5 µM (≈ 1.96 µg/mL) | 71.9 µM (≈ 31.3 µg/mL) |  |  |  | 2.2 to 71.9 µM (≈ 0.958 to 31.3 µg/mL) | 17.9 µM (≈ 7.8 µg/mL) |  | 71.9 µM (≈ 31.3 µg/mL) | 35.8 µM (≈ 15.6 µg/mL) |  | > 71.9 µM |  | 35.8 µM (≈ 15.6 µg/mL) | 9 µM (≈ 3.92 µg/mL) | 71.9 µM (≈ 31.3 µg/mL) | 9 µM (≈ 3.92 µg/mL) | 9 µM (≈ 3.92 µg/mL) | 0.1 µM (≈ 0.0436 µg/mL) | Activity (A549 [23]): Non-Toxic; Activity (BEAS-2B): Toxic; Activity (HEK293): Toxic
3 | CCCCCCCCCCN1CCN(CC(O)(Cn2cncn2)c2ccc(F)cc2F)CC1 (configuration not stated) | 0.975 µg/mL | 0.5 µM (≈ 0.232 µg/mL) | 16.8 µM (≈ 7.79 µg/mL) | Soluble | 15.6 µg/mL (≈ 33.6 µM) | 62.5 µg/mL (≈ 135 µM) | 8.4 µM (≈ 3.89 µg/mL) | 4.2 µM (≈ 1.95 µg/mL) | Soluble | 8.4 µM (≈ 3.89 µg/mL) | 8.4 µM (≈ 3.89 µg/mL) | 0.06 µg/mL | 16.8 µM (≈ 7.79 µg/mL) | 0.975 µg/mL | > 67.5 µM | 2.1 µM (≈ 0.974 µg/mL) |  | 2.1 µM (≈ 0.974 µg/mL) | 2.1 µM (≈ 0.974 µg/mL) | 0.03 µM (≈ 0.0139 µg/mL) | Activity (Candida albicans [24]): 1.25%; Activity (A549 [25]): Non-Toxic; Activity (Candida albicans [26]): 2.8 to 14.4%; Activity (Candida albicans [27]): 30.1%; Activity (Candida albicans [28]): Active; Activity (BEAS-2B): Toxic; Activity (Candida albicans [29]): 33.4%; Activity (Candida albicans [30]): inactive; Activity (Candida parapsilosis [19]): Active; Activity (Candida albicans [31]): 15.4%; Activity (HEK293): Toxic
